Test results taken from ChEMBL document CHEMBL3612020.
The source made the active and inactive calls. The rule behind the calls is not given here.

Legend:
D-amino-acid oxidase [1] = target: T1, D-amino-acid oxidase (Homo sapiens, UniProt P14920); experiment: Inhibition of recombinant human DAAO expressed in HEK cells using D-serine as substrate assessed as formation of alpha-keto acid, ammonia, […] after 20 mins by horseradish peroxidase/o-phenylenediamine-based assay; parameters: species or system HEK293
How it was run: (§1)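 Human DAAO from HEK cells: lysate in 50 mM Tris pH 8.5 with 100 µM FAD, sonicated, then ion-exchange purified with a 0–0.5 M NaCl gradient. […] Enzyme set to give 2.0 mOD/min uninhibited. Rate read as absorbance change at 411 nm. Mean ± SD of ≥4 experiments in most cases.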

D-amino-acid oxidase [2] = target: T1, D-amino-acid oxidase; experiment: Inhibition of DAAO (unknown origin); how it was run: as §1
[3] = Metabolic stability in mouse liver microsomes assessed as compound remaining at 5 uM after 60 mins by LC/MS/MS analysis in presence of UDPGA; type: ADME; conditions: 1 h
How it was run: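 Glucuronidation in mouse liver microsomes (0.5 mg/mL): 50 mM Tris-HCl pH 7.5, 8 mM MgCl2, 25 µg/mL alamethicin, pre-incubated at 37 °C. Started with 2 mM UDPGA (final), in duplicate, for 60 min. Quenched with cold acetonitrile plus internal standard; LC/MS/MS read-out, with cofactor-free controls.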

[4] = target: T2, Glycine receptor subunit alpha-1 (Homo sapiens) (UniProt P23415); experiment: Inhibition of strychnine-sensitive glycine receptor (unknown origin) at 10 uM relative to control
T2 sequence (whole entry): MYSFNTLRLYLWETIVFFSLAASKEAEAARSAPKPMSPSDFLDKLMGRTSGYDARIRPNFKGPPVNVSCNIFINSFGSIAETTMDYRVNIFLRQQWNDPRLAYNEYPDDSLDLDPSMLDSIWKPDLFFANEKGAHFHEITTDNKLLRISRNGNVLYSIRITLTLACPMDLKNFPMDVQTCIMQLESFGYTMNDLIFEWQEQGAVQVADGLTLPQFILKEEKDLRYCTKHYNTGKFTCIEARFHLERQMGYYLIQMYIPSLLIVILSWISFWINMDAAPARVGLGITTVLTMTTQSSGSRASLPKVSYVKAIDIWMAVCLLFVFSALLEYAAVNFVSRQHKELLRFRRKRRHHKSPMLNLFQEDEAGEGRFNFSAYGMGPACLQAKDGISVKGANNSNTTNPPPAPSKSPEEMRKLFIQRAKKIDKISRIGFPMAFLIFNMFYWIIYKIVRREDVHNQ

Mus musculus [5] = experiment: Ratio of drug level in brain to plasma in CD1 mouse at 30 mg/kg, po; type: ADME, organism-based
[6] = Tmax in CD1 mouse at 30 mg/kg, po; type: ADME, organism-based; conditions: in vivo
How it was run: (§2)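 Male CD1 mice, n = 3 per time point, dosed iv or po. About 1 mL blood taken by cardiac puncture into heparinized tubes, kept on wet ice, centrifuged 10 min at 800 g, 4 °C. Plasma stored at −80 °C; drug levels measured by HPLC–QTOF-MS.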

[7] = AUClast in CD1 mouse at 30 mg/kg, po; type: ADME, organism-based; parameters: dose 30 mg/kg, route oral, time 0 - last; conditions: in vivo; how it was run: as §2
[8] = AUClast in CD1 mouse at 30 mg/kg, iv; type: ADME, organism-based; parameters: dose 30 mg/kg, route intravenous, time 0 - last; conditions: in vivo; how it was run: as §2
[9] = target: T3, Glutamate NMDA receptor; GRIN1/GRIN2A (Homo sapiens) (UniProt Q05586+Q12879); experiment: Inhibition of NMDA receptor MK801 binding site (unknown origin) at 10 uM relative to control; type: protein-complex assay
Mus musculus [10] = experiment: Increase in plasma Cmax of D-serine in CD1 mouse at 30 mg/kg, po; type: ADME, organism-based; conditions: in vivo
Mus musculus [11] = experiment: Decrease in plasma clearance of D-serine in CD1 mouse assessed as D-serine AUC (0 to 6 hrs) at 30 mg/kg, po (R[…]microg.hr/ml); type: functional
Salmonella typhimurium [12] = experiment: Mutagenicity in Salmonella typhimurium TA100 by Ames test in presence of S9 mixture; type: toxicity, organism-based; conditions: salmonella enterica subsp. enterica serovar typhimurium
[13] = target: T3, Glutamate NMDA receptor; GRIN1/GRIN2A (Homo sapiens); experiment: Inhibition of NMDA receptor glycine binding site (unknown origin) at 10 uM relative to control; type: protein-complex assay
D-amino-acid oxidase [14] = target: T1, D-amino-acid oxidase; experiment: Inhibition of recombinant human DAAO expressed in HEK cells in presence of 10 to 100 uM of FAD; type: cell-based; conditions: HEK293
How it was run: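 Reactions ran in 50 mM Tris pH 8.5 with 2% DMSO final, for 20 min at room temperature. Absorbance rate was read at 411 nm. IC50 was determined with FAD raised from 10 to 100 µM.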

MAO-B = target: T4, MAO-B (Homo sapiens, UniProt P27338); experiment: Inhibition of MAO-B (unknown origin) at 10 uM relative to control
T4 sequence (P27338 whole entry): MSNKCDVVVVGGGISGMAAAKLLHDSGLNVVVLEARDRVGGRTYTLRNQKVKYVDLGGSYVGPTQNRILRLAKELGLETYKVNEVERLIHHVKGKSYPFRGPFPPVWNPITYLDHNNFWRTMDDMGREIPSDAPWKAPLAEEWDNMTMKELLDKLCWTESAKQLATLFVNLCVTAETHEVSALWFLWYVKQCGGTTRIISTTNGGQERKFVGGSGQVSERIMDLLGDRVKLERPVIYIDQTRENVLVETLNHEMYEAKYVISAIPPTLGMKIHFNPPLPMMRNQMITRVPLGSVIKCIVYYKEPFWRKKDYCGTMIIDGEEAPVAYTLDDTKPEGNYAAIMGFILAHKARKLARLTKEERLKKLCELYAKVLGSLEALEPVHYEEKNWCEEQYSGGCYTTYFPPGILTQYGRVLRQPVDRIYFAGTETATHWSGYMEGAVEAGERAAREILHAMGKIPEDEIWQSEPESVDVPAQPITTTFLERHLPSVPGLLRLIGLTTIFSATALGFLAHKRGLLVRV

Salmonella typhimurium [15] = experiment: Mutagenicity in Salmonella typhimurium TA100 by Ames test in absence of S9 mixture; type: toxicity, organism-based; conditions: salmonella enterica subsp. enterica serovar typhimurium
[16] = target: T3, Glutamate NMDA receptor; GRIN1/GRIN2A (Homo sapiens); experiment: Inhibition of NMDA receptor phencyclidine binding site (unknown origin) at 10 uM relative to control; type: protein-complex assay
[17] = Terminal half life in CD1 mouse at 30 mg/kg, iv; type: ADME, organism-based; conditions: in vivo, read-out: beta t1/2 (converted); how it was run: as §2
[18] = target: T3, Glutamate NMDA receptor; GRIN1/GRIN2A (Homo sapiens); experiment: Inhibition of NMDA receptor agonist binding site (unknown origin) at 10 uM relative to control; type: protein-complex assay
D-amino-acid oxidase [19] = target: T1, D-amino-acid oxidase; experiment: Competitive inhibition of recombinant human DAAO expressed in HEK cells by double reciprocal plot analysis in presence of D-serine; parameters: species or system HEK293
How it was run: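 hDAAO was purified from HEK cell lysate by ion-exchange FPLC. […] Activity was read as the rate of absorbance change at 411 nm. The mode of inhibition and Ki came from a double reciprocal plot.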

[20] = Clearance in CD1 mouse at 30 mg/kg, iv; type: ADME, organism-based; conditions: in vivo; how it was run: as §2
[21] = Cmax in CD1 mouse at 30 mg/kg, po; type: ADME, organism-based; parameters: dose 30 mg/kg, route oral; conditions: in vivo; how it was run: as §2
[22] = Volume of distribution in CD1 mouse at 30 mg/kg, iv; type: ADME, organism-based; conditions: in vivo; how it was run: as §2
Mus musculus [23] = experiment: Oral bioavailability in CD1 mouse at 30 mg/kg; type: ADME, organism-based; conditions: in vivo; how it was run: as §2
[24] = Metabolic stability in mouse liver microsomes assessed as compound remaining at 5 uM after 60 mins by LC/MS/MS analysis in presence of NADPH; type: ADME; conditions: 1 h
How it was run: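 Mouse liver microsomes (0.5 mg/mL) with 5 µM test compound in 100 mM potassium phosphate pH 7.4 plus NADPH regenerating system (1.3 mM NADPH). Reaction started with microsomes, run in duplicate for 60 min, quenched with cold acetonitrile containing internal standard. Parent quantified by LC/MS/MS; cofactor-free controls included.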

[25] = target: Voltage-gated inwardly rectifying potassium channel KCNH2 (Homo sapiens, UniProt Q12809); experiment: Inhibition of human ERG up to 25 uM
MAO-A = target: T5, MAO-A (Homo sapiens, UniProt P21397); experiment: Inhibition of MAO-A (unknown origin) at 10 uM relative to control
T5 sequence (P21397 whole entry): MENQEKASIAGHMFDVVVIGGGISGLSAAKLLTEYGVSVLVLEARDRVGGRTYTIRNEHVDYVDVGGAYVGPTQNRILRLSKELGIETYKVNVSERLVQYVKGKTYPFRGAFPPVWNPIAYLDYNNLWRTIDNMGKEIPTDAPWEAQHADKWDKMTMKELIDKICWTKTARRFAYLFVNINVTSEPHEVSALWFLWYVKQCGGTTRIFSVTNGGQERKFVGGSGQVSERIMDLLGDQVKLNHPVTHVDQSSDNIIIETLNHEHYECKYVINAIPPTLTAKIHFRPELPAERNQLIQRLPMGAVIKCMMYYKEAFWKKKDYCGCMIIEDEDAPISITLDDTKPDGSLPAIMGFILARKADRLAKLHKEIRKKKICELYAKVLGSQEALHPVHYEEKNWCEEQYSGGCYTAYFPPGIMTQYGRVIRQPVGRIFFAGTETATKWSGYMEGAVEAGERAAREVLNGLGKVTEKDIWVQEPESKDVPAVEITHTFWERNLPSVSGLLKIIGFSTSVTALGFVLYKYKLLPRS

[26] = Volume of distribution in CD1 mouse at 10 mg/kg, iv; type: ADME, organism-based; conditions: in vivo; how it was run: as §2
Mus musculus [27] = experiment: Dose normalized AUClast in CD1 mouse at 10 mg/kg, iv; type: ADME, organism-based; conditions: in vivo; how it was run: as §2
[28] = Terminal half life in CD1 mouse at 10 mg/kg, iv; type: ADME, organism-based; conditions: in vivo, read-out: beta t1/2 (converted); how it was run: as §2

Chain of Voltage-gated inwardly rectifying potassium channel KCNH2 (Q12809 whole entry): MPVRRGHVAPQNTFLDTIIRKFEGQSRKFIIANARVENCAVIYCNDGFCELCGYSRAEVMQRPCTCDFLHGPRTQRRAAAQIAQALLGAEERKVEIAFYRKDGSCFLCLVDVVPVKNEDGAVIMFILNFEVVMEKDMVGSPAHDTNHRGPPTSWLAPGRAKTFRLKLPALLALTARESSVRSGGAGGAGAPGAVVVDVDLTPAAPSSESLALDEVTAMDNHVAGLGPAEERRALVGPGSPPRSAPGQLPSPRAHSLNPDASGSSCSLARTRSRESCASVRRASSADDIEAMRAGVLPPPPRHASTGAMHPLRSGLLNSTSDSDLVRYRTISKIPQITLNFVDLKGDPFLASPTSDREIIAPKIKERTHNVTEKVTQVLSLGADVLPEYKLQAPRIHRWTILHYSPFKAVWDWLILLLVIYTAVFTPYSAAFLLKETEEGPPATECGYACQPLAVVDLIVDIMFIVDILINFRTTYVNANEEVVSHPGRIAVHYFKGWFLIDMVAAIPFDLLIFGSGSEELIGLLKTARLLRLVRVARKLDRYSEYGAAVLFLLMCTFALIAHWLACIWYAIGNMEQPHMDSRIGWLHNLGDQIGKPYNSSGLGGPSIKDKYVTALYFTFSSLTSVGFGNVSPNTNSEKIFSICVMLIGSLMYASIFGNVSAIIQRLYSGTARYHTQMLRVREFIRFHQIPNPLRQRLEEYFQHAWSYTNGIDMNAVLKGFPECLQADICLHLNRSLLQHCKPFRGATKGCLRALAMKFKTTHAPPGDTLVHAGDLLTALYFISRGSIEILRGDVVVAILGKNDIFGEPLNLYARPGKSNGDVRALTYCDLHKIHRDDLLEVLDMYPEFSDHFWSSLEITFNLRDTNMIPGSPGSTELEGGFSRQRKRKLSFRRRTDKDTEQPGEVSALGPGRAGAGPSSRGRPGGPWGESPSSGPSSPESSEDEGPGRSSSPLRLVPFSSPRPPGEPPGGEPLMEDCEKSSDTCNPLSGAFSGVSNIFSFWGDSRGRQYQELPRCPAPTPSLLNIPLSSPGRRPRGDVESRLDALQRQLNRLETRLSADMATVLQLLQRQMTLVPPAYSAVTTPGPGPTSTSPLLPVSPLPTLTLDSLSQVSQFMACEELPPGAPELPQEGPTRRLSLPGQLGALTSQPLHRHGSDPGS

## O=c1[nH]c(=O)n(CCc2ccccn2)nc1O
D-amino-acid oxidase [1]
  IC50: 760 nM

## CO/N=C(\C(=O)N[C@@H]1C(=O)N2C(C(=O)O)=C(CSc3nc(=O)c(=O)[nH]n3C)CS[C@H]12)c1csc(N)n1 [CEFTRIAXONE]
D-amino-acid oxidase [2]
  IC50: 10000 nM

## Cc1cccc(CCn2nc(O)c(=O)[nH]c2=O)c1
D-amino-acid oxidase [1]
  IC50: 70 nM

## O=c1[nH]c(=O)n(CCc2ccc(O)cc2)nc1O
D-amino-acid oxidase [1]
  IC50: 110 nM

## CC(C)CCn1nc(O)c(=O)[nH]c1=O
D-amino-acid oxidase [1]
  IC50: 260 nM

## O=c1[nH]c(=O)n(CCc2ccccc2)cc1O
D-amino-acid oxidase [1]
  IC50: 80 nM
[3]
  Stability: <= 1%

## O=c1[nH]c(=O)n(Cc2ccc3ccccc3c2)nc1O
D-amino-acid oxidase [1]
  IC50: 220 nM

## COc1ccccc1CCn1nc(O)c(=O)[nH]c1=O
D-amino-acid oxidase [1]
  IC50: 270 nM

## O=c1[nH]c(=O)n(Cc2cccc3ccccc23)nc1O
[4]
  inhibition: < 5%
Mus musculus [5]
  BPR: 0.01
[6]
  Tmax: 4.8 min
[7]
  AUC(0-t): 12900 ng·h/mL
[8]
  AUC(0-t): 16300 ng·h/mL
[9]
  inhibition: < 5%
Mus musculus [10]
  Activity: Not Active
Mus musculus [11]
  Activity: 96.9 µg·h/mL
Salmonella typhimurium [12]
  Activity: Non-toxic
[13]
  inhibition: 22%
D-amino-acid oxidase [14]
  inhibition: Active
MAO-B
  inhibition at 10 µM: ≤ 5%
Salmonella typhimurium [15]
  Activity: Non-toxic
[16]
  inhibition: < 5%
[17]
  half-life: 54 min
[18]
  inhibition: < 5%
D-amino-acid oxidase [19]
  Ki: 60 nM
[20]
  clearance: 10.2 mL/min/kg
[21]
  Cmax: 13800 ng/mL
[22]
  Vd: 0.8 L/kg
Mus musculus [23]
  F: 79%
[24]
  Stability: >= 99%
[25]
  inhibition (INH): Not Active
MAO-A
  inhibition at 10 µM: ≤ 5%
[3]
  Stability: >= 99%

## O=c1[nH]c(=O)n(CCc2cccc(C(F)(F)F)c2)nc1O
D-amino-acid oxidase [1]
  IC50: 100 nM

## O=c1[nH]c(=O)n(CCc2cccc(Oc3ccccc3)c2)nc1O
D-amino-acid oxidase [1]
  IC50: 240 nM

## O=c1[nH]c(=O)n(-c2ccccc2)nc1O
D-amino-acid oxidase [1]
  IC50: > 100000 nM

## Cn1nc(O)c(=O)[nH]c1=O
D-amino-acid oxidase [1]
  IC50: 2800 nM

## O=c1[nH]c(=O)n(CCc2ccccc2)nc1O
D-amino-acid oxidase [1]
  IC50: 70 nM
[24]
  Stability: >= 99%
[3]
  Stability: >= 99%

## O=c1[nH]nc(CCc2cc(F)cc(F)c2)cc1O
[6]
  Tmax: 15 min
[7]
  AUC(0-t): 3900 ng·h/mL
[26]
  Vd: 0.5 L/kg
[21]
  Cmax: 6600 ng/mL
[24]
  Stability: 92%
Mus musculus [27]
  AUClast/dose: 12.7 µg·h/mL
[28]
  half-life: 12 min

## COc1cccc(CCn2nc(O)c(=O)[nH]c2=O)c1
D-amino-acid oxidase [1]
  IC50: 120 nM

## COc1ccc(CCn2nc(O)c(=O)[nH]c2=O)cc1
D-amino-acid oxidase [1]
  IC50: 120 nM
